Cytotoxicity data for 96 compounds are collected here from ChEMBL document CHEMBL4513216, “Probing the Open Global Health Chemical Diversity Library for Multistage-Active Starting Points for Next-Generation Antimalarials” (ACS Infect Dis, 2020).

This series is described as follows: Toxicity liver stage against HepG2, at 10uM. The series is classed as cell-based. Also noted: test concentration 10 uM, cell line HepG2-A16-CD81EGFP. The note with it: human, HepG2-A16-CD81EGFP cells; read-out: INHIBITION
The method in brief: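 Uninfected HepG2-A16-CD81EGFP cells, 3 × 10^3 per well, 1536-well, plated on prespotted compound at 10 μM final, parasite-free screening media added to match infected plates; puromycin 10 μM positive, DMSO 0.5% negative; run in parallel with 48 h PbLuc assay at 37 °C, 5% CO2; viability by CellTiter-Glo luminescence, normalized to controls.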
For the compound `Cn1cnnc1C1CCCN(C(=O)c2cc3ccccc3[nH]2)C1` (stereo unspecified), the cytotoxicity at 10 µM is -7.88%.

Take `Cn1nccc1CNC(=O)Nc1cc(C(F)(F)F)c[nH]c1=O`: the cytotoxicity at 10 µM worked out at 1.04%.

As for `c1ccc(CN2CCO[C@H]3[C@H](OCCN4CCCC4)CC[C@@H]32)nc1`, the cytotoxicity at 10 µM was -1.5%.

On to `Cc1nn(C)c2nc(N3CCCCC3c3ccc(F)cc3)sc12` (stereo unspecified), for which the cytotoxicity at 10 µM is -7.88%.

Regarding `CN(C)C1CCCN(Cc2cccc(Cn3cccn3)c2)CC1` (stereo unspecified), the cytotoxicity at 10 µM was -12.6%.

As for `CCN1CCN(C(=O)c2csnn2)c2ccccc21`, the cytotoxicity at 10 µM is -1.46%.

For the compound `Clc1cc(CN2CCCCC2Cn2cncn2)c2ncccc2c1` (stereo unspecified), the cytotoxicity at 10 µM was -12.9%.

With `CC(=O)NCC(=O)N(CCc1ccccc1)C1CCOC1` (stereo unspecified), the cytotoxicity at 10 µM was 3.02%.

In the case of `O=C1CO[C@@H]2CN(CC3CCOCC3)C[C@H]2N1CC1CC1`, the cytotoxicity at 10 µM turned out to be 1.57%.

For the compound `COc1cccc(CNC(CN2CCN(C)CC2)c2ccccc2)c1` (stereo unspecified), the cytotoxicity at 10 µM came to 12.5%.

Consider `CNc1ncc(C(=O)N2CCCC(CO)(CCCOC)C2)cn1` (stereo unspecified), for which the cytotoxicity at 10 µM was -44.4%.

As to `COc1ccc(F)c(NCC(C)(C)S(C)(=O)=O)c1`, the cytotoxicity at 10 µM was -3.18%.

For the compound `COCCN1CCCC1c1nccnc1Nc1nccs1` (stereo unspecified), the cytotoxicity at 10 µM is -7.55%.

`CC(C)N1CCC(c2nnc(CN3CCCC3)n2C2CC2)CC1`: the cytotoxicity at 10 µM is -4.57%.

For the compound `Cc1nn(C(C)C)c2cnn(CC(=O)N3CCN(C)CC3)c12`, the cytotoxicity at 10 µM worked out at 9.51%.

As for `Cc1ccc2c(c1)[C@@H](CC(=O)N(C)C)CCO2`, the cytotoxicity at 10 µM was -3.78%.

As for `Cc1cc2cccc(C(=O)N3CC[C@@H](N)[C@H](O)C3)c2o1`, the cytotoxicity at 10 µM was -0.193%.

For the compound `Cc1c(C(=O)O)sc2nc(C(F)(F)F)ccc12`, the cytotoxicity at 10 µM was 1.5%.

With `CC(C)CN1C(=O)CC[C@H]2CN(C(=O)Cn3ccccc3=O)CC[C@H]21`, the cytotoxicity at 10 µM is -7.37%.

Turning to `Cc1cc(F)ccc1OC1(C(=O)O)CCN(Cc2nccn2C)CC1`, the cytotoxicity at 10 µM is 0.334%.

For `Cc1cc(N2CCN(C(=O)CCc3scnc3C)CC2)nc(N)n1`, the cytotoxicity at 10 µM is -49.2%.

Consider `Cc1ccc(CN(C)C(=O)CNC(=O)N2CCc3ccccc3C2)o1`, for which the cytotoxicity at 10 µM was determined as 5.95%.

Consider `O=C(NCCN1CCCCC1)c1ccn(-c2ccc(F)cc2)n1`, for which the cytotoxicity at 10 µM is -8.05%.

In the case of `CCc1ocnc1C(=O)N1CCCC1c1noc(C(C)C)n1` (stereo unspecified), the cytotoxicity at 10 µM is -8.69%.

Consider `O=S1(=O)c2ccccc2C2(CCN(Cc3ccccc3)C2)N1CC1CC1` (stereo unspecified), for which the cytotoxicity at 10 µM worked out at 16.3%.

`c1coc(-c2nnc(CN3CCOC(Cn4cccn4)C3)o2)c1` (stereo unspecified): the cytotoxicity at 10 µM was -11%.

Regarding `CC(NC(=O)CCn1cccn1)c1ccc2c(c1)OCCO2` (stereo unspecified), the cytotoxicity at 10 µM was -7.79%.

Turning to `Fc1ccc(F)c(CN2CCC(c3n[nH]c4ncccc34)CC2)c1`, the cytotoxicity at 10 µM was -25.4%.

`Clc1ccccc1-c1nc(CNC2CCc3ncnn3C2)co1` (stereo unspecified): the cytotoxicity at 10 µM is -7.6%.

`CCSc1ccccc1C(=O)NCC1CCN(Cc2ccsc2)CC1`: the cytotoxicity at 10 µM is -8.44%.

On to `Cc1nnc(NC(=O)NC(C)C(=O)NC2CCCC2)s1` (stereo unspecified), for which the cytotoxicity at 10 µM was -0.334%.

As to `CC(C)c1n[nH]c(C2CN(C(=O)c3ccnc(C4CC4)n3)CCO2)n1` (stereo unspecified), the cytotoxicity at 10 µM was -12.6%.

For the compound `CC(=O)NC1CCCN(c2ccc(C#N)cc2C(F)(F)F)C1` (stereo unspecified), the cytotoxicity at 10 µM turned out to be 7.44%.

Take `CN(C)C(=O)C1CCC2(CCN(C(=O)Nc3ccccc3)CC2)O1` (stereo unspecified): the cytotoxicity at 10 µM was -106%.

As for `COc1cccc(OCC2CCCN(C(=O)CCCn3cccn3)C2)c1` (stereo unspecified), the cytotoxicity at 10 µM turned out to be 8.12%.

`CC(C)n1ccc2cc(C(=O)Nc3nc[nH]n3)ccc21`: the cytotoxicity at 10 µM came to 4.06%.

As to `COc1cccc2c1ccn2CCC(=O)N1CCC(C(=O)O)CC1`, the cytotoxicity at 10 µM is 7.08%.

Take `COc1ccc(OC)c(NC(=O)CSc2ccc3nncn3n2)c1`: the cytotoxicity at 10 µM was -14.2%.

Take `COCCN(C(=O)c1c[nH]c2ncccc12)C1CCCC1`: the cytotoxicity at 10 µM was -3.08%.

With `CCN1CCN(S(=O)(=O)N2CCCC2)[C@H]2CS(=O)(=O)C[C@H]21`, the cytotoxicity at 10 µM is -4.14%.

With `COCCN1CCC2(CCCN(c3ncccn3)C2)C1` (stereo unspecified), the cytotoxicity at 10 µM came to 1.36%.

In the case of `Cc1ccc2nc(C(=O)N3C[C@@H](C(=O)O)[C@H](c4cccnc4)C3)cn2c1`, the cytotoxicity at 10 µM stood at 2.98%.

Regarding `CCN1CC[C@@]2(C(=O)N3CCOCC3)CCN(C(=O)C(C)C)CC[C@@H]12`, the cytotoxicity at 10 µM is -11.5%.

For `Cc1ccc(CN(C)C(=O)NCC(=O)NC(C)(C)C)s1`, the cytotoxicity at 10 µM turned out to be 0.136%.

Turning to `CC(c1ccccc1)N(C)C(=O)CNCCn1cccn1` (stereo unspecified), the cytotoxicity at 10 µM stood at 4.58%.

Regarding `CC(C)CC(CCO)CNC(=O)N1CCC1(C)C` (stereo unspecified), the cytotoxicity at 10 µM was -3.25%.

`NC(=O)NC(=O)CCSc1ccccc1Cl`: the cytotoxicity at 10 µM is 11.8%.

For `Cc1noc(C(C)N2CCN(c3ncnc4ccccc34)CC2)n1` (stereo unspecified), the cytotoxicity at 10 µM was found to be 17.7%.

As for `O=C(c1cnc(-c2ccccn2)s1)N1CCCC(n2cccn2)C1` (stereo unspecified), the cytotoxicity at 10 µM is -11.9%.

As for `O=C(NCc1cc(=O)n2c(n1)CN(CC1CC1)CCC2)c1ccsc1`, the cytotoxicity at 10 µM is -103%.

For the compound `CCCC1CCCN(C(=O)Nc2cccnc2OC)CC1` (stereo unspecified), the cytotoxicity at 10 µM worked out at 4.52%.

`O=C(NC1CCCCC1)c1cc(Br)cnc1N1CCCCC1`: the cytotoxicity at 10 µM amounted to 2.22%.

As to `CCc1cnc(CNC(=O)NC2CCN(C3CCCC3)CC2)s1`, the cytotoxicity at 10 µM was -1.06%.

Consider `O=C1CCC(c2ccc(Cl)cc2)=NN1CN1CCSCC1`, for which the cytotoxicity at 10 µM amounted to 34.4%.

Take `CCOC(=O)N1CCN(c2nc(N3CCCC3)c3ccccc3n2)CC1`: the cytotoxicity at 10 µM is -5.31%.

Regarding `COCc1ccc(C(=O)N2CCOCC2c2ccc(C)o2)cc1` (stereo unspecified), the cytotoxicity at 10 µM was -5.48%.

With `Cc1occc1C(=O)NCC(O)c1ccc(Cl)s1` (stereo unspecified), the cytotoxicity at 10 µM was -16.4%.

Regarding `O=C(Cc1ccsc1)N1CCc2ccc(=O)n(CC3CC3)c2CC1`, the cytotoxicity at 10 µM came to 6.13%.

For the compound `Cc1noc(C)c1C(=O)N[C@@H]1CCC[C@@H](Oc2ccccc2)[C@@H]1O`, the cytotoxicity at 10 µM worked out at 4.72%.

`Cc1cc(CN2C[C@@H]3COC[C@H](C(=O)N4CCCCO4)[C@@H]3C2)oc1C`: the cytotoxicity at 10 µM is -74.1%.

`COCCCN1CCCN(C(C)C(=O)Nc2cccc(I)c2)CC1` (stereo unspecified): the cytotoxicity at 10 µM was -8.34%.

Turning to `Cc1cccc(N(C)Cc2nc3c(cnn3C)c(=O)[nH]2)c1C`, the cytotoxicity at 10 µM was -9.23%.

For the compound `O=C(NC1CC1)C1CCc2nnc(-c3cccc(C(F)(F)F)c3)n21` (stereo unspecified), the cytotoxicity at 10 µM is 8.6%.

For `O=C1NC2(CCCCC2)c2nnnn2-c2ccc(Br)cc21`, the cytotoxicity at 10 µM was determined as 6.83%.

In the case of `O=C(c1ccccn1)N1CCC2(CC1)COC(COCC1CC1)C2` (stereo unspecified), the cytotoxicity at 10 µM was found to be 5.14%.

`O=C(NCC1CCCN(C(=O)NCCc2ccccc2)C1)c1ccco1` (stereo unspecified): the cytotoxicity at 10 µM is -4.66%.

For the compound `CCN(CC)Cc1cn2c(n1)CN(C1CCOC1)CC2` (stereo unspecified), the cytotoxicity at 10 µM was found to be 4.12%.

With `CC(C)Nc1ncnc2c1CCN(C(=O)N1CCOCC1)CC2`, the cytotoxicity at 10 µM was -74%.

Turning to `CO[C@H]1CN(C(=O)c2ccc3oc(C)cc3c2)CC[C@@]12CCCO2`, the cytotoxicity at 10 µM is 0.153%.

Consider `CC(C)C(=O)N1CCC12CCCN(C(=O)c1ccccc1)C2` (stereo unspecified), for which the cytotoxicity at 10 µM was determined as 6.8%.

Regarding `CS(=O)(=O)c1ccc(NC(=O)NC2(c3cccc(F)c3)CC2)cc1`, the cytotoxicity at 10 µM amounted to 2.93%.

As to `COc1ccc2c(c1)C(=O)NC1(CC2)CCN(Cc2ccccc2)C1` (stereo unspecified), the cytotoxicity at 10 µM is 0.585%.

With `CCCc1ccc(S(=O)(=O)Nc2ccc(=O)n(C)c2)cc1`, the cytotoxicity at 10 µM worked out at 43.5%.

In the case of `Cc1ccc(CN2CCOC3(COCCN(CCN(C)C)C3)C2)o1` (stereo unspecified), the cytotoxicity at 10 µM was -1.65%.

For the compound `Cc1ccc(OCCC(=O)NC2CCc3nc(C)cn3C2)cc1` (stereo unspecified), the cytotoxicity at 10 µM is -5.59%.

Regarding `Cn1nc(C#N)c2c1CN(C(=O)c1ccsc1)CCC2`, the cytotoxicity at 10 µM is -126%.

Take `CCCC(=O)N1CCCC(Cn2cc(-c3ccc(F)cc3)nn2)C1` (stereo unspecified): the cytotoxicity at 10 µM is 7.88%.

Regarding `CN(C)C(=O)CO[C@@H]1CC[C@H]2[C@H]1OCCN2C(=O)C1CCOCC1`, the cytotoxicity at 10 µM was -7.56%.

For the compound `Cc1cc(-c2cccc(C(=O)O)c2)nc(C2CCN(C(C)C)CC2)n1`, the cytotoxicity at 10 µM was -0.723%.

With `c1coc(CN2CCO[C@H]3[C@@H](OCC4CC4)CC[C@@H]32)c1`, the cytotoxicity at 10 µM was 6.68%.

Turning to `CC(C)NC(=O)NC(C)c1ccc(-c2ccncc2)cc1` (stereo unspecified), the cytotoxicity at 10 µM was determined as 0.67%.

Consider `C=c1nc(NC)sc1=C1NC(c2c(C)ncc3c2CCNC3)=NO1`, for which the cytotoxicity at 10 µM came to 1.67%.

Turning to `CC(C)c1nnc2n1CCN(C(=O)c1cccc(C(F)(F)F)c1)C2`, the cytotoxicity at 10 µM turned out to be 4.09%.

Take `COc1cccc(OCCCc2cncc(C(N)=O)c2)c1`: the cytotoxicity at 10 µM is -124%.

As to `CC(C)(C)CC(=O)N1[C@@H](c2ccco2)[C@@H](CO)C[C@]12CCCCNC2=O`, the cytotoxicity at 10 µM was 0.122%.

With `CCNc1cc2c(nn1)CCN(C(=O)c1cc(C)n(C3CC3)c1C)C2`, the cytotoxicity at 10 µM is -0.282%.

`COc1ccccc1CN1CC[C@]2(C[C@@H](OC)CO2)C1`: the cytotoxicity at 10 µM is -5.35%.

`Cc1ccccc1CN(C)C(=O)c1cc(C2CCCN2C)ccn1` (stereo unspecified): the cytotoxicity at 10 µM is -4.76%.

Take `CC(=O)N1CCc2ncn(C)c2C1C(=O)N1CCCC1` (stereo unspecified): the cytotoxicity at 10 µM was found to be 1.9%.

With `CCCC(=O)N(CCCN1CCOCC1)c1nc2c(C)ccc(Cl)c2s1`, the cytotoxicity at 10 µM was -10.2%.

Take `CCc1c(C)sc2ncnc(N3CC[C@@H](N4CCOCC4)[C@H](O)C3)c12`: the cytotoxicity at 10 µM was -4.24%.

`COc1ccc(CNC2CCC3(CCC(=O)N3)CC2)cc1` (stereo unspecified): the cytotoxicity at 10 µM was 3.59%.

`CCc1oc(C(=O)OC)cc1Cn1cccc(C(F)(F)F)c1=O`: the cytotoxicity at 10 µM is -2.13%.

Take `COc1ccc(F)cc1C(=O)N1CCn2c(nnc2C(F)(F)F)C1`: the cytotoxicity at 10 µM is -7.61%.

For the compound `O=S(=O)(NC1CCCCC12OCCO2)c1cc(Cl)cc(Cl)c1` (stereo unspecified), the cytotoxicity at 10 µM came out at 11.5%.

Consider `O=C(NCC1CC1)C1CCC2(CN(C(=O)c3ccno3)C2)O1` (stereo unspecified), for which the cytotoxicity at 10 µM is -138%.
